Key:
hERG (KCNH2) [1] = target: T1, hERG (KCNH2) (Homo sapiens, UniProt Q12809); assay: Inhibition of human ERG at 1 uM by patch clamp technique
Glucocorticoid receptor [2] = target: T2, Glucocorticoid receptor (Homo sapiens, UniProt P04150); assay: Binding affinity to human recombinant glucocorticoid receptor by fluorescence polarization assay
T2 sequence (P04150 whole entry): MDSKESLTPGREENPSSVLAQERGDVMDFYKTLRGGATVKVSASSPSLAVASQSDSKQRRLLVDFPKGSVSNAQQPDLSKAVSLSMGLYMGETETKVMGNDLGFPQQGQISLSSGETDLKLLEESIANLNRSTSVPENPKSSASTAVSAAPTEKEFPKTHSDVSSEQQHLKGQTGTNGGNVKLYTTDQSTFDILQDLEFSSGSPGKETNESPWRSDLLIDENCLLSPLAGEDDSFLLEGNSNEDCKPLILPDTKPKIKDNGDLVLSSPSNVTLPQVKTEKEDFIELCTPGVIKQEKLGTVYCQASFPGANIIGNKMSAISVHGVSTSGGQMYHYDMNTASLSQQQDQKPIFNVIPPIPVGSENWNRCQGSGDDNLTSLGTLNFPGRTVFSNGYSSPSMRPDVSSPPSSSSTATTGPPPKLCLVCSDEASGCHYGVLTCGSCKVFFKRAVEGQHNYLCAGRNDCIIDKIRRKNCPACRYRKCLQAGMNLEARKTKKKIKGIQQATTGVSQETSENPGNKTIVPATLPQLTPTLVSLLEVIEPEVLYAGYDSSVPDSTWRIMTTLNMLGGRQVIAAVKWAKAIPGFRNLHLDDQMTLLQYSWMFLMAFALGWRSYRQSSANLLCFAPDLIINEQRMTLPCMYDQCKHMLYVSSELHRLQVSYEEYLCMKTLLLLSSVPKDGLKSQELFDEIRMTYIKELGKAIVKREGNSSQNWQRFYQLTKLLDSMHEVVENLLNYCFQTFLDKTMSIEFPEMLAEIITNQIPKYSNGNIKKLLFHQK

hERG (KCNH2) [3] = target: T1, hERG (KCNH2); assay: Inhibition of human ERG at 10 uM by patch clamp technique
Glucocorticoid receptor [4] = target: T2, Glucocorticoid receptor; assay: Antagonist activity at glucocorticoid receptor in human HepG2 cells assessed as inhibition of glucocorticoid-induced TAT activity after 24 hrs; type: cell-based
[5] = Cmax in rat at 5 mg/kg, po; type: ADME, organism-based; design: dose 5 mg/kg, route oral; settings: in vivo
Method in brief: (§1)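 Rat pharmacokinetics: oral dosing at 5 mg/kg in 10% DMSO in 0.5% aqueous methyl cellulose. Intravenous dosing at 1 mg/kg in 10% DMSO, 45% PEG400 and 45% propylene glycol. Plasma Cmax was taken after the oral dose and clearance after the iv dose, and oral bioavailability was derived.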

[6] = Clearance in rat at 1 mg/kg, iv; type: ADME, organism-based; settings: in vivo; method in brief: as §1
[7] = target: Voltage-gated inwardly rectifying potassium channel KCNH2 (Homo sapiens, UniProt Q12809); assay: Inhibition of human ERG by patch clamp technique
Voltage-gated inwardly rectifying potassium channel KCNH2, sequence (Q12809 whole entry): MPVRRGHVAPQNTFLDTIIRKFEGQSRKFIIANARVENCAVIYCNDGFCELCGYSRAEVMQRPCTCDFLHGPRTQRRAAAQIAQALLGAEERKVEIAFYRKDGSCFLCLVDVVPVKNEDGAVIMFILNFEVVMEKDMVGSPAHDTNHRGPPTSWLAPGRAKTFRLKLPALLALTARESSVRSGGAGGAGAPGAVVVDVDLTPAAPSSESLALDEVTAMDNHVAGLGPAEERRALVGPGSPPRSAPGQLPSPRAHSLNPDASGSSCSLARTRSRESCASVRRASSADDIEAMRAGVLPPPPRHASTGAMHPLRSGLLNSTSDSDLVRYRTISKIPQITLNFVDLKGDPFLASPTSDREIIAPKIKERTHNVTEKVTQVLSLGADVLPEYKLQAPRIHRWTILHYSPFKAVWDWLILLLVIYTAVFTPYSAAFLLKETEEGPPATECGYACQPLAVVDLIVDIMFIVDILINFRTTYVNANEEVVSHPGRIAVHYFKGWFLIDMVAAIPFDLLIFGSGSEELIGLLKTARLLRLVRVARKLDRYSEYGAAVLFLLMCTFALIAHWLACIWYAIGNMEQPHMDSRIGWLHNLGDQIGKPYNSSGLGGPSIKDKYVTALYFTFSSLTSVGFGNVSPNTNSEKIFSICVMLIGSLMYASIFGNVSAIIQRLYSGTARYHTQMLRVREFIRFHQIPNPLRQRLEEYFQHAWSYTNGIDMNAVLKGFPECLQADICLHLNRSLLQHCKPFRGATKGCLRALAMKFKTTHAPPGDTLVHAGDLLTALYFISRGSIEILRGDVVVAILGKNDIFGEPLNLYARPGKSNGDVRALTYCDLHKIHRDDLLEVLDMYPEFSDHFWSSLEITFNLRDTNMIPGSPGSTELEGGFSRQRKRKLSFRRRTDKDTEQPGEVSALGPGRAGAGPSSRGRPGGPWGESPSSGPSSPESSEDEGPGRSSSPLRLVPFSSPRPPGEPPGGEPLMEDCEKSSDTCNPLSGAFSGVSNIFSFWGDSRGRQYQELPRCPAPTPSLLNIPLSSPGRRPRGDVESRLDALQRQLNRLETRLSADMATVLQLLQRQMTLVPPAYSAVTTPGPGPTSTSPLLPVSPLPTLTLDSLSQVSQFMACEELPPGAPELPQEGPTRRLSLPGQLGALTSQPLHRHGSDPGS

T1 sequence (Q12809 whole entry): as above

SMILES	inhibition at 1 µM (hERG (KCNH2) [1])	Ki (Glucocorticoid receptor [2])	inhibition at 10 µM (hERG (KCNH2) [3])	Ki (Glucocorticoid receptor [4])	Cmax [5]	clearance [6]	IC50 [7]
N#Cc1cccc(S(=O)(=O)N2CCC3=Cc4c(cnn4-c4ccc(F)cc4)C[C@]3(C(=O)c3ccccn3)C2)c1	27%	0.14 nM	42%	15 nM	–	–	–
Cc1ccccc1S(=O)(=O)N1CCC2=Cc3c(cnn3-c3ccc(F)cc3)C[C@]2(C(=O)c2ccccn2)C1	26%	0.21 nM	45%	18.5 nM	–	–	–
O=C(c1ccccn1)[C@]12Cc3cnn(-c4ccc(F)cc4)c3C=C1CCN(S(=O)(=O)c1ccc(F)c(F)c1)C2	10%	0.22 nM	35%	7.5 nM	398 ng/mL	44 mL/min/kg	–
COc1cccc(S(=O)(=O)N2CCC3=Cc4c(cnn4-c4ccc(F)cc4)C[C@]3(C(=O)c3ccccn3)C2)c1	24%	0.19 nM	36%	11.4 nM	–	–	> 19000 nM
O=C(c1cccnc1)[C@]12Cc3cnn(-c4ccc(F)cc4)c3C=C1CCN(S(=O)(=O)c1ccc(C(F)(F)F)cc1)C2	–	0.83 nM	–	151 nM	–	–	–
O=C(c1cocn1)[C@]12Cc3cnn(-c4ccc(F)cc4)c3C=C1CCN(S(=O)(=O)c1ccc(C(F)(F)F)cc1)C2	–	0.16 nM	–	63 nM	–	–	–
O=C(c1ncc[nH]1)[C@]12Cc3cnn(-c4ccc(F)cc4)c3C=C1CCN(S(=O)(=O)c1ccc(C(F)(F)F)cc1)C2	–	0.47 nM	–	52 nM	–	–	–
O=C(c1nccs1)[C@]12Cc3cnn(-c4ccc(F)cc4)c3C=C1CCN(S(=O)(=O)c1ccc(C(F)(F)F)cc1)C2	–	0.23 nM	–	18 nM	–	–	–
O=C(c1ccccn1)[C@]12Cc3cnn(-c4ccc(F)cc4)c3C=C1CCN(S(=O)(=O)c1ccc(F)c(C(F)(F)F)c1)C2	16%	0.73 nM	31%	9.7 nM	112 ng/mL	103 mL/min/kg	–
O=C(c1cncs1)[C@]12Cc3cnn(-c4ccc(F)cc4)c3C=C1CCN(S(=O)(=O)c1ccc(C(F)(F)F)cc1)C2	–	0.33 nM	–	260 nM	–	–	–
O=C(c1cccs1)[C@]12Cc3cnn(-c4ccc(F)cc4)c3C=C1CCN(S(=O)(=O)c1ccc(C(F)(F)F)cc1)C2	–	0.41 nM	–	27 nM	–	–	–
O=C(c1ccco1)[C@]12Cc3cnn(-c4ccc(F)cc4)c3C=C1CCN(S(=O)(=O)c1ccc(C(F)(F)F)cc1)C2	–	0.17 nM	–	31 nM	–	–	–

From ChEMBL document CHEMBL3734698, “1H-Pyrazolo[3,4-g]hexahydro-isoquinolines as potent GR antagonists with reduced hERG inhibition and an improved pharmacokinetic profile” (Bioorg Med Chem Lett, 2015)
